{"source": "ChEMBL document CHEMBL4732105", "about": "“First orally bioavailable prodrug of proteolysis targeting chimera (PROTAC) degrades cyclin-dependent kinases 2/4/6 in vivo” (Eur J Med Chem, 2021)", "key": {"[1]": {"molecular_target": "T1, Protein cereblon/Cyclin-dependent kinase 2 (Mus musculus) (UniProt P97377+Q8C7D2)", "T1 sequence (Q8C7D2 whole entry, looked up, other chains not shown)": "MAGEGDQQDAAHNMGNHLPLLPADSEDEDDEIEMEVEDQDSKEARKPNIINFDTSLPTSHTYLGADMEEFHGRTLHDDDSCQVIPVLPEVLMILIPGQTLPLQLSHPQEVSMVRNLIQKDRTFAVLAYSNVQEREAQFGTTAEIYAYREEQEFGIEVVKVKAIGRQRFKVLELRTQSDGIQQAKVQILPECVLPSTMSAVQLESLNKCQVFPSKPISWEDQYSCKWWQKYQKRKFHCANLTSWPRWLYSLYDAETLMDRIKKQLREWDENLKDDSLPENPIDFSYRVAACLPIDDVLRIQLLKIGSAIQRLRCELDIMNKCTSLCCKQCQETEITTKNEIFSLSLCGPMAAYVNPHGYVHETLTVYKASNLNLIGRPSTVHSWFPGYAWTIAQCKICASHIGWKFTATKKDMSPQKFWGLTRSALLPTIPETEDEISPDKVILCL", "test": "Protac activity at CRBN/CDK2 in mouse B16F10 cells assessed as induction of CDK2 protein degradation after 12 hrs by Western blot analysis", "type": "cell-based", "conditions": "B16-F10, dose 62.5-1000 nM", "summary_of_the_method": "(§1)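 B16F10 and A375 cells treated with DMSO or serial dilutions of compound for 12 h (concentration series), or for the indicated times (time course). CDK2, CDK4 and CDK6 protein levels determined by western blot.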"}, "[2]": {"system": "A-375", "test": "Induction of apoptosis in human A-375 cells assessed as necrotic cells at 250 nM incubated for 48 hrs by Annexin V-FITC/PI staining based flow cytometry (reference value: 0.602%)", "type": "functional"}, "[3]": {"molecular_target": "Protein cereblon/Cyclin-dependent kinase 6 (Mus musculus) (UniProt Q8C7D2+Q64261)", "sequence (Q64261 whole entry, looked up)": "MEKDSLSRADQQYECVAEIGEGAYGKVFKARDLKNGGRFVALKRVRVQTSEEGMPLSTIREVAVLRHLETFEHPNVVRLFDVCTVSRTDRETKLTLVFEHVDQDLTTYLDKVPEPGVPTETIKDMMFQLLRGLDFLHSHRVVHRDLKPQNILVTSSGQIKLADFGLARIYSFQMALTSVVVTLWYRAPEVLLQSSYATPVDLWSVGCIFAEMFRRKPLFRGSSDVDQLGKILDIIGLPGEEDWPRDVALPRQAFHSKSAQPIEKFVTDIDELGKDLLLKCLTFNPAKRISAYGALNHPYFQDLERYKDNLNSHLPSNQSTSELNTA", "sequence (Q8C7D2 whole entry, looked up)": "as the sequence (Q8C7D2 whole entry, looked up, other chains not shown) above", "test": "Protac activity at CRBN/CDK6 in mouse B16F10 cells assessed as induction of CDK6 protein degradation after 12 hrs by Western blot analysis", "type": "cell-based", "conditions": "B16-F10, dose 62.5-1000 nM", "summary_of_the_method": "as §1"}, "[4]": {"molecular_target": "Protein cereblon/Cyclin-dependent kinase 4 (Homo sapiens) (UniProt P11802+Q96SW2)", "sequence (P11802 2-303 limits assumed)": "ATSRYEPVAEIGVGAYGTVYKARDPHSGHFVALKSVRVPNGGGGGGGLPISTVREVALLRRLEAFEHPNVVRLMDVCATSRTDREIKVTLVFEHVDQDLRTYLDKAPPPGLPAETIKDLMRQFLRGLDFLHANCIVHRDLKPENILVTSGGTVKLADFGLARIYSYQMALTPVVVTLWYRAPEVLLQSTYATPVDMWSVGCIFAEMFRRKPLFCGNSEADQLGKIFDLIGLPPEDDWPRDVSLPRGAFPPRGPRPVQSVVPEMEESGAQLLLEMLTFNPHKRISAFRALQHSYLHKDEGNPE", "sequence (Q96SW2 whole entry partner)": "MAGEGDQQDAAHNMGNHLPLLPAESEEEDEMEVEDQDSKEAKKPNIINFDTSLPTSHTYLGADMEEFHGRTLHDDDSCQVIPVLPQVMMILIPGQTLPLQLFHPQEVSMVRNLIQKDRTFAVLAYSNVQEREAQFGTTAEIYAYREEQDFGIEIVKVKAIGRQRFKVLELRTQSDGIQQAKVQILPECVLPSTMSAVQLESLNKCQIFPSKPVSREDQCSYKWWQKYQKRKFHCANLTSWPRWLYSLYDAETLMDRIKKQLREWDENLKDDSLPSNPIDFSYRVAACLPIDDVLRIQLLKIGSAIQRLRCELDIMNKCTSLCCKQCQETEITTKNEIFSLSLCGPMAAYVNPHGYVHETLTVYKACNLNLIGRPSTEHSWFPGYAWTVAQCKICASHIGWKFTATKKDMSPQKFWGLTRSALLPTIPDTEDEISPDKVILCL", "test": "Protac activity at CRBN/CDK4 in human A-375 cells assessed as induction of CDK4 protein degradation at 1000 nM by Western blot analysis", "type": "cell-based", "conditions": "time hrs <=12, TDE = time-dependent effect", "summary_of_the_method": "as §1"}, "[5]": {"system": "B16-F10", "test": "Induction of apoptosis in mouse B16F10 cells assessed as late apoptotic cells at 125 nM incubated for 48 hrs by Annexin V-FITC/PI staining based flow cytometry (reference value: 0.551%)", "type": "functional"}, "[6]": {"system": "A-375", "test": "Induction of apoptosis in human A-375 cells assessed as necrotic cells at 500 nM incubated for 48 hrs by Annexin V-FITC/PI staining based flow cytometry (reference value: 0.602%)", "type": "functional"}, "[7]": {"system": "B16-F10", "test": "Cytotoxicity against mouse B16F10 cells assessed as reduction in cell viability after 72 hrs by MTT assay", "type": "functional, cell-based", "conditions": "B16-F10, 72 h", "summary_of_the_method": "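Cells exposed to compound for 72 h and viability read by MTT; IC50 from three independent experiments.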"}, "[8]": {"system": "B16-F10", "test": "Induction of apoptosis in mouse B16F10 cells assessed as increase in cleaved caspase 3 level incubated for 48 hrs by Western blot analysis", "type": "functional, cell-based", "conditions": "dose nM <=1000, time 48.0 hrs", "summary_of_the_method": "(§2)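 A375 and B16F10 cells incubated with compound for 48 h. Cleaved caspase-3, cleaved PARP, total P53, Bcl-2 and Bax measured by western blot.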"}, "[9]": {"system": "A-375", "test": "Induction of apoptosis in human A-375 cells assessed as increase in cleaved PARP level incubated for 48 hrs by Western blot analysis", "type": "functional, cell-based", "conditions": "dose nM <=2000, time 48.0 hrs", "summary_of_the_method": "as §2"}, "[10]": {"molecular_target": "T2, Protein cereblon/Cyclin-dependent kinase 4 (Mus musculus) (UniProt P30285+Q8C7D2)", "T2 sequence (P30285 whole entry, looked up)": "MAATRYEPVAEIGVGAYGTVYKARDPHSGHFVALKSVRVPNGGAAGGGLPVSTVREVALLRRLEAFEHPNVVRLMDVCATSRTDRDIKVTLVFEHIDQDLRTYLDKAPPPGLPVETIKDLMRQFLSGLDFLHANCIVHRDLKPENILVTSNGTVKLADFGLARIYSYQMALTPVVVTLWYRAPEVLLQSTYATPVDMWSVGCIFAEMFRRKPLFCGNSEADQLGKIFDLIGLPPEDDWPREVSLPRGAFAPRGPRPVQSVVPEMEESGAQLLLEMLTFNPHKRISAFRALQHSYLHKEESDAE", "T2 sequence (Q8C7D2 whole entry, looked up)": "as the sequence (Q8C7D2 whole entry, looked up, other chains not shown) above", "test": "Protac activity at CRBN/CDK4 in mouse B16F10 cells assessed as induction of CDK4 protein degradation after 12 hrs by Western blot analysis", "type": "cell-based", "conditions": "B16-F10, dose 62.5-1000 nM", "summary_of_the_method": "as §1"}, "[11]": {"test": "AUC (0 to 12 hrs) in Sprague-Dawley rat at 10 mg/kg, iv", "type": "ADME, organism-based", "set-up": "time < 12 hr, route intravenous, dose 10 mg/kg", "conditions": "in vivo"}, "[12]": {"molecular_target": "T2, Protein cereblon/Cyclin-dependent kinase 4 (Mus musculus)", "test": "Protac activity at CRBN/CDK4 in mouse B16F10 cells assessed as induction of CDK4 protein degradation at 100 nM for 6 hrsin presence of methyl 6-(7-cyclopentyl-6-(dimethylcarbamoyl)-7H-pyrrolo[2,3-d]pyrimidin-2-ylamino)nicotinate by Western blot analysis", "type": "cell-based", "conditions": "B16-F10, time 6.0 hrs", "summary_of_the_method": "(§3)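 B16F10 cells pre-treated 2 h with DMSO, pomalidomide (10 μM), MG132 (20 μM) or a parent CDK ligand, then exposed to 100 nM degrader for 6 h. CDK2/4/6 protein levels read by western blot.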"}, "[13]": {"system": "B16-F10", "test": "Induction of apoptosis in mouse B16F10 cells assessed as late apoptotic cells at 500 nM incubated for 48 hrs by Annexin V-FITC/PI staining based flow cytometry (reference value: 0.551%)", "type": "functional"}, "[14]": {"system": "A-375", "test": "Induction of apoptosis in human A-375 cells assessed as early apoptotic cells at 250 nM incubated for 48 hrs by Annexin V-FITC/PI staining based flow cytometry (reference value: 2.82%)", "type": "functional"}, "[15]": {"system": "A-375", "test": "Induction of apoptosis in human A-375 cells assessed as viable cells at 1000 nM incubated for 48 hrs by Annexin V-FITC/PI staining based flow cytometry (reference value: 93.3%)", "type": "functional", "conditions": "read-out: Activity"}, "[16]": {"system": "B16-F10", "test": "Induction of cell cycle arrest in mouse B16F10 cells assessed as accumulation at G2/M phase upto 100 uM incubated for 48 hrs by propidium iodide staining based flow cytometry", "type": "functional", "conditions": "dose microM <=100, time 48.0 hrs"}, "[17]": {"system": "A-375", "test": "Induction of cell cycle arrest in human A-375 cells assessed as accumulation at G2 phase at 1000 uM incubated for 48 hrs by propidium iodide staining based flow cytometry (reference value: 12.42%)", "type": "functional", "summary_of_the_method": "(§4)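 Tumor cells incubated 48 h in complete medium with compound or DMSO at various concentrations, stained with propidium iodide, and DNA content read by flow cytometry. G0/G1, S and G2/M fractions reported; mean ± SD, n = 3, Student's t-test.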"}, "[18]": {"molecular_target": "T1, Protein cereblon/Cyclin-dependent kinase 2 (Mus musculus)", "test": "Protac activity at CRBN/CDK2 in mouse B16F10 cells assessed as induction of CDK2 protein degradation at 100 nM for 6 hrsin presence of methyl 6-(7-cyclopentyl-6-(dimethylcarbamoyl)-7H-pyrrolo[2,3-d]pyrimidin-2-ylamino)nicotinate by Western blot analysis", "type": "cell-based", "conditions": "B16-F10, time 6.0 hrs", "summary_of_the_method": "as §3"}, "[19]": {"system": "B16-F10", "test": "Induction of apoptosis in mouse B16F10 cells assessed as early apoptotic cells at 125 nM incubated for 48 hrs by Annexin V-FITC/PI staining based flow cytometry (reference value: 3.52%)", "type": "functional"}, "[20]": {"system": "A-375", "test": "Induction of cell cycle arrest in human A-375 cells assessed as accumulation at G1 phase at 250 uM incubated for 48 hrs by propidium iodide staining based flow cytometry (reference value: 58.26%)", "type": "functional", "summary_of_the_method": "as §4"}, "[21]": {"system": "A-375", "test": "Induction of cell cycle arrest in human A-375 cells assessed as accumulation at G2 phase at 250 uM incubated for 48 hrs by propidium iodide staining based flow cytometry (reference value: 12.42%)", "type": "functional", "summary_of_the_method": "as §4"}, "[22]": {"system": "A-375", "test": "Induction of apoptosis in human A-375 cells assessed as viable cells at 250 nM incubated for 48 hrs by Annexin V-FITC/PI staining based flow cytometry (reference value: 93.3%)", "type": "functional", "conditions": "read-out: Activity"}, "[23]": {"system": "A-375", "test": "Induction of apoptosis in human A-375 cells assessed as late apoptotic cells at 500 nM incubated for 48 hrs by Annexin V-FITC/PI staining based flow cytometry (reference value: 3.28%)", "type": "functional"}, "[24]": {"system": "B16-F10", "test": "Induction of cell cycle arrest in mouse B16-F10 cells assessed as accumulation at G1 phase at 100 uM incubated for 48 hrs by propidium iodide staining based flow cytometry (reference value: 52.59%)", "type": "functional"}, "[25]": {"system": "A-375", "test": "Induction of apoptosis in human A-375 cells assessed as late apoptotic cells at 1000 nM incubated for 48 hrs by Annexin V-FITC/PI staining based flow cytometry (reference value: 3.28%)", "type": "functional"}, "[26]": {"system": "A-375", "test": "Inhibition of colony formation in human A-375 cells at 250 to 500 nM measured after 7 days by crystal violet staining based colony formation assay", "type": "functional, cell-based", "conditions": "dose 250-500 nM, time 7.0 day", "summary_of_the_method": "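Colony formation (long-term growth) assay in A375 and B16F10 cells under continuous compound exposure for 7 days, then clonogenic growth quantified. Mean ± SD, n = 3; Student's t-test.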"}, "[27]": {"system": "B16-F10", "test": "Induction of apoptosis in mouse B16F10 cells assessed as increase in cleaved PARP level incubated for 48 hrs by Western blot analysis", "type": "functional, cell-based", "conditions": "dose nM <=1000, time 48.0 hrs", "summary_of_the_method": "as §2"}}, "note": "pIC50: −log10 of the molar value. Activity calls are given as the source filed them. No cut-off for these calls is given here."}
{"compound": "CN(C)C(=O)c1cc2cnc(Nc3ccc(C(=O)NCCCCCCNc4cccc5c4C(=O)N(C4CCC(=O)NC4=O)C5=O)cc3)nc2n1C1CCCC1", "note": "(configuration not stated)", "values": [{"measurement": "Activity", "setting": "[1]", "result": "Dose-dependent effect"}, {"measurement": "Activity", "setting": "[2]", "result": 0.144, "unit": "%"}, {"measurement": "Activity", "setting": "[3]", "result": "Dose-dependent effect"}, {"measurement": "Activity", "setting": "[4]", "result": "Tde"}, {"measurement": "Activity", "setting": "[5]", "result": 6.5, "unit": "%"}, {"measurement": "Activity", "setting": "[6]", "result": 0.153, "unit": "%"}, {"measurement": "pIC50", "setting": "[7]", "result": 7.01}, {"measurement": "Activity", "setting": "[8]", "result": "Dose-dependent effect"}, {"measurement": "Activity", "setting": "[9]", "result": "Dose-dependent effect"}, {"measurement": "Activity", "setting": "[10]", "result": "Dose-dependent effect"}, {"measurement": "AUC", "setting": "[11]", "result": 161, "unit": "µg·h/mL"}, {"measurement": "Activity", "setting": "[12]", "result": "inactive"}, {"measurement": "Activity", "setting": "[13]", "result": 1.63, "unit": "%"}, {"measurement": "Activity", "setting": "[14]", "result": 5.54, "unit": "%"}, {"measurement": "viability at 1 µM", "setting": "[15]", "result": 55.2, "unit": "%"}, {"measurement": "Activity", "setting": "[16]", "result": "Active"}, {"measurement": "Activity", "setting": "[17]", "result": 16.68, "unit": "%"}, {"measurement": "Activity", "setting": "[18]", "result": "inactive"}, {"measurement": "Activity", "setting": "[19]", "result": 7.15, "unit": "%"}, {"measurement": "Activity", "setting": "[20]", "result": 67.64, "unit": "%"}, {"measurement": "Activity", "setting": "[21]", "result": 9.57, "unit": "%"}, {"measurement": "viability at 0.25 µM", "setting": "[22]", "result": 90.5, "unit": "%"}, {"measurement": "Activity", "setting": "[23]", "result": 5.1, "unit": "%"}, {"measurement": "Activity", "setting": "[24]", "result": 52.42, "unit": "%"}, {"measurement": "Activity", "setting": "[25]", "result": 14.8, "unit": "%"}, {"measurement": "inhibition", "setting": "[26]", "result": "Active"}, {"measurement": "Activity", "setting": "[27]", "result": "Dose-dependent effect"}]}
